Laboratory results as given in ChEMBL document CHEMBL3132758, “Synthesis, Activity and Structure-Activity Relationship of Noroviral Protease Inhibitors” (Medchemcomm, 2013).
Active and inactive are the calls of the source. The calls are words filed in the database; no cut-off is given here. Non-standard residues stand in square brackets, D forms with d. Residues, ends and D or L forms follow the SMILES beside them. *: point of attachment. Pyrrolidide = C1CCN(*)C1; Cbz = O=C(OCc1ccccc1)*; Dap = NC[C@H](N)C(=O)O

Legend:
[1] = (§1) Inhibition of Norwalk virus recombinant His6-tagged protease using EDANS-EPDFHLQGPEDLAK-Dabcyl as substrate preincubated for 45 mins followed by substrate addition measured every 1 min for 30 mins by FRET analysis
Outline: (§2)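 Protease purified on Ni-NTA, used at 0.5 μM final. Preincubated with inhibitor (0, 0.05, 0.2, 1, 5, 20, 100, 150 μM) in 50 mM NaH2PO4 pH 8, 50 mM NaCl, 5 mM TCEP, room temperature. Substrate added to 30 μM final. Fluorescence read at ex 360/em 460 nm at 37 °C. Ki derived from initial velocities by Morrison tight-binding fit.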

[2] = Selectivity ratio of Ki for Houston virus recombinant His6-tagged protease to Ki for Norwalk virus recombinant His6-tagged protease
[3] = Inhibition of Houston virus recombinant His6-tagged protease using EDANS-EPDFHLQGPEDLAK-Dabcyl as substrate preincubated for 45 mins followed by substrate addition measured every 1 min for 30 mins by FRET analysis; set-up: species or system genotype 2; outline: as §2
Norwalk virus = experiment: as §1; outline: as §2

inhibition (Norwalk virus)	Compound	Ki [1] [µM]	Ratio Ki [2]	Ki [3] [µM]
–	CC(C)C[C@H](NC(=O)[C@H](Cc1c[nH]cn1)NC(=O)OCc1ccccc1)C(=O)N[C@H](C=O)CCC(=O)N(C)C (Cbz-His-Leu-Glu(NMe2)-aldehyde)	1.9	–	–
–	CC(C)[C@H](NC(=O)OCc1ccccc1)C(=O)N1CCC[C@H]1C(=O)N[C@H](C=O)CCC(=O)N(C)C (Cbz-Val-Pro-Glu(NMe2)-aldehyde)	8.2	–	–
–	CC(C)C[C@H](NC(=O)[C@H](C)NC(=O)OCc1ccccc1)C(=O)N[C@H](C=O)CCC(=O)N(C)C (Cbz-Ala-Leu-Glu(NMe2)-aldehyde)	0.59	10	4.6
inactive	CCOC(=O)/C=C/[C@H](CCC(=O)N(C)C)NC(=O)[C@H](Cc1ccccc1)NC(=O)[C@H](CC(C)C)NC(=O)OCc1ccccc1	–	–	–
–	CNC(=O)CC[C@@H](C=O)NC(=O)[C@H](Cc1ccccc1)NC(=O)[C@H](CC(C)C)NC(=O)OCc1ccccc1 (Cbz-Leu-Phe-Glu(NHMe)-aldehyde)	5.1	–	–
–	CC(=O)[C@H](CCC(=O)N(C)C)NC(=O)[C@H](Cc1ccccc1)NC(=O)[C@H](CC(C)C)NC(=O)OCc1ccccc1	150	–	–
–	CC(=O)NC[C@@H](C=O)NC(=O)[C@H](Cc1ccccc1)NC(=O)[C@H](CC(C)C)NC(=O)OCc1ccccc1 (Cbz-Leu-Phe-[Dap](Ac)-aldehyde)	1.5	10	14
–	CC(C)C[C@H](NC(=O)OCc1ccccc1)C(=O)N1CCC[C@H]1C(=O)N[C@H](C=O)CCC(=O)N(C)C (Cbz-Leu-Pro-Glu(NMe2)-aldehyde)	46	–	–
inactive	CCOC(=O)/C=C/[C@H](CCC(N)=O)NC(=O)[C@H](Cc1ccccc1)NC(=O)[C@H](CC(C)C)NC(=O)OCc1ccccc1	–	–	–
–	CC(C)C[C@H](NC(=O)OCc1ccccc1)C(=O)N[C@@H](Cc1ccccc1)C(=O)N[C@H](C=O)CCC(=O)NC1CC1	1.4	–	–
–	CC(C)C[C@H](NC(=O)OCc1ccccc1)C(=O)N[C@@H](Cc1ccccc1)C(=O)N[C@H](C=O)CCC(=O)N1CCCC1 (Cbz-Leu-Phe-Glu(Pyrrolidide)-aldehyde)	0.075	–	–
–	CC(C)C[C@H](NC(=O)OCc1ccccc1)C(=O)N[C@@H](Cc1ccccc1)C(=O)N[C@H](C=O)CCC(=O)N(C)C (Cbz-Leu-Phe-Glu(NMe2)-aldehyde)	0.12	60	7.5
inactive	CCOC(=O)/C=C/[C@H](CNC(C)=O)NC(=O)[C@H](Cc1ccccc1)NC(=O)[C@H](CC(C)C)NC(=O)OCc1ccccc1	–	–	–
–	CC(=O)N[C@@H](CC(C)C)C(=O)N[C@@H](Cc1ccccc1)C(=O)N[C@H](C=O)CCC(=O)N(C)C (Ac-Leu-Phe-Glu(NMe2)-aldehyde)	39	–	–
–	CN(C)C(=O)CC[C@@H](C=O)NC(=O)[C@H](Cc1ccccc1)NC(=O)[C@H](CC(N)=O)NC(=O)OCc1ccccc1 (Cbz-Asn-Phe-Glu(NMe2)-aldehyde)	1.6	–	–
–	CC(C)C[C@H](NC(=O)[C@H](CCC(N)=O)NC(=O)OCc1ccccc1)C(=O)N[C@H](C=O)CCC(=O)N(C)C (Cbz-Gln-Leu-Glu(NMe2)-aldehyde)	0.31	10	4.3
